Reference: ChEMBL document CHEMBL3808334, “Synthesis and in vitro evaluation of novel triazine analogues as anticancer agents and their interaction studies with bovine serum albumin” (Eur J Med Chem, 2016)

Experiments:
Assay type in all cases: functional
SK-MEL-2 [1] = experiment: Growth inhibition of human SK-MEL-2 cells incubated for 48 hrs by sulforhodamine B assay; settings: SK-MEL-2, 48 h
Outline: (§1)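 Cells were plated at 5,000–40,000 per well according to doubling time and preincubated 24 h at 37 °C in 5% CO2; time-zero plates were then TCA-fixed. Five concentrations (10-fold or ½-log dilutions, DMSO stock) were incubated 48 h. Cells were TCA-fixed, stained with 0.4% SRB and read at 515 nm. GI50 was taken where [(Ti−Tz)/(C−Tz)]×100 = 50.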

MDA-MB-231 = experiment: Growth inhibition of human MDA-MB-231 cells incubated for 48 hrs by sulforhodamine B assay; settings: MDA-MB-231, 48 h; outline: as §1
[2] = Growth inhibition of human BT549 cells assessed as cell growth at 10^-8 M incubated for 48 hrs by sulforhodamine B assay; settings: BT-549, 48 h, read-out: Activity
Outline: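 Five-dose assay: five concentrations from 10-fold or ½-log serial dilutions. Cells are plated at 5,000–40,000 per well according to doubling time, grown 24 h, then exposed 48 h at 37 °C, 5% CO₂. Fixed with cold 50% TCA (final addition) for 60 min at 4 °C and stained with 0.4% SRB in 1% acetic acid. Bound dye is solubilized in 10 mM Tris base and read at 515 nm. GI₅₀ is where [(Ti−Tz)/(C−Tz)]×100 = 50, with a time-zero plate as Tz.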

CCRF-CEM [3] = experiment: Growth inhibition of human CCRF-CEM cells assessed as cell growth at 10^-7 M incubated for 48 hrs by sulforhodamine B assay; settings: read-out: Activity
Outline: (§2)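 Leukemia line in the five-dose format: five concentrations from 10-fold or ½-log serial dilutions. Plated at 5,000–40,000 cells per well, preincubated 24 h, then compound added for 48 h at 37 °C, 5% CO₂. Sulforhodamine B absorbance read at 515 nm. Growth is computed against time-zero (Tz) and control (C) readings; GI₅₀ is where [(Ti−Tz)/(C−Tz)]×100 = 50.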

[4] = Growth inhibition of human HOP62 cells assessed as cell growth at 10^-7 M incubated for 48 hrs by sulforhodamine B assay; settings: HOP-62, 48 h, read-out: Activity
MCF7 = experiment: Growth inhibition of human MCF7 cells assessed as cell growth at 10^-5 M incubated for 48 hrs by sulforhodamine B assay; settings: MCF7, 48 h, read-out: Activity
CCRF-CEM [5] = experiment: Growth inhibition of human CCRF-CEM cells assessed as cell growth at 10^-4 M incubated for 48 hrs by sulforhodamine B assay; settings: read-out: Activity; outline: as §2
EKVX = experiment: Growth inhibition of human EKVX cells assessed as cell growth at 10^-4 M incubated for 48 hrs by sulforhodamine B assay; settings: read-out: Activity
Outline: (§3)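 Cells seeded at 5,000–40,000/well according to doubling time and preincubated 24 h at 37 °C, 5% CO2. Time-zero plates were TCA-fixed. DMSO concentrate was diluted in medium with 50 µg/ml gentamicin to give five concentrations (10-fold or ½ log steps), then exposed 48 h. Cells were TCA-fixed, stained with 0.4% SRB and read at 515 nm. Percent growth was taken against time-zero and control; GI50, TGI and LC50 derived.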

[6] = Growth inhibition of human SF268 cells assessed as cell growth at 10^-7 M incubated for 48 hrs by sulforhodamine B assay; settings: SF-268, 48 h, read-out: Activity
[7] = Growth inhibition of human SF295 cells assessed as cell growth at 10^-7 M incubated for 48 hrs by sulforhodamine B assay; settings: SF-295, 48 h, read-out: Activity
[8] = Growth inhibition of human SNB75 cells assessed as cell growth at 10^-4 M incubated for 48 hrs by sulforhodamine B assay; settings: SNB-75, 48 h, read-out: Activity
SK-MEL-2 [9] = experiment: Growth inhibition of human SK-MEL-2 cells assessed as cell growth at 10^-4 M incubated for 48 hrs by sulforhodamine B assay; settings: SK-MEL-2, 48 h, read-out: Activity
SK-MEL-5 = experiment: Growth inhibition of human SK-MEL-5 cells assessed as cell growth at 10^-4 M incubated for 48 hrs by sulforhodamine B assay; settings: SK-MEL-5, 48 h, read-out: Activity
[10] = Growth inhibition of human OVCAR3 cells assessed as cell growth at 10^-4 M incubated for 48 hrs by sulforhodamine B assay; settings: OVCAR-3, 48 h, read-out: Activity
[11] = Growth inhibition of human OVCAR8 cells assessed as cell growth at 10^-7 M incubated for 48 hrs by sulforhodamine B assay; settings: OVCAR-8, 48 h, read-out: Activity
[12] = Growth inhibition of human RPMI8226 cells assessed as cell growth at 10^-8 M incubated for 48 hrs by sulforhodamine B assay; settings: RPMI-8226, 48 h, read-out: Activity
CCRF-CEM [13] = experiment: Growth inhibition of human CCRF-CEM cells assessed as cell growth at 10^-6 M incubated for 48 hrs by sulforhodamine B assay; settings: read-out: Activity; outline: as §2
KM12 = experiment: Growth inhibition of human KM12 cells assessed as cell growth at 10^-6 M incubated for 48 hrs by sulforhodamine B assay; settings: KM12, 48 h, read-out: Activity
[14] = Growth inhibition of human HCC2998 cells assessed as cell growth at 10^-8 M incubated for 48 hrs by sulforhodamine B assay; settings: HCC 2998, 48 h, read-out: Activity; outline: as §3
[15] = Growth inhibition of human SNB75 cells assessed as cell growth at 10^-6 M incubated for 48 hrs by sulforhodamine B assay; settings: SNB-75, 48 h, read-out: Activity
[16] = Growth inhibition of human LOXIMVI cells assessed as cell growth at 10^-6 M incubated for 48 hrs by sulforhodamine B assay; settings: LOX IMVI, read-out: Activity
CCRF-CEM [17] = experiment: Growth inhibition of human CCRF-CEM cells assessed as cell growth at 10^-5 M incubated for 48 hrs by sulforhodamine B assay; settings: read-out: Activity; outline: as §2
[18] = Growth inhibition of human SW620 cells assessed as cell growth at 10^-5 M incubated for 48 hrs by sulforhodamine B assay; settings: SW-620, 48 h, read-out: Activity
[19] = Growth inhibition of human OVCAR4 cells assessed as cell growth at 10^-5 M incubated for 48 hrs by sulforhodamine B assay; settings: OVCAR-4, 48 h, read-out: Activity
[20] = read-out: LC50 (the source's name)
[21] = read-out: pLC50 (the source's name) (converted)

Row | SMILES | GI50 (SK-MEL-2 [1]; read-out: GI50) | TGI (SK-MEL-2 [1]; read-out: TGI) | GI50 (SK-MEL-2 [1]; read-out: pGI50 (converted)) | TGI (SK-MEL-2 [1]; read-out: pTGI (converted)) | GI50 (MDA-MB-231; read-out: GI50) | TGI (MDA-MB-231; read-out: TGI) | GI50 (MDA-MB-231; read-out: pGI50 (converted)) | TGI (MDA-MB-231; read-out: pTGI (converted)) | growth at 0.01 µM [2] | growth at 0.1 µM (CCRF-CEM [3]) | growth at 0.1 µM [4] | growth at 10 µM (MCF7) | growth at 100 µM (CCRF-CEM [5]) | growth at 100 µM (EKVX) | growth at 0.1 µM [6] | growth at 0.1 µM [7] | growth at 100 µM [8] | growth at 100 µM (SK-MEL-2 [9]) | growth at 100 µM (SK-MEL-5) | growth at 100 µM [10] | also measured
1 | Fc1ccc(-c2nc(Nc3ccc(-c4nc5ccccc5[nH]4)cc3)nc(N3CCOCC3)n2)cc1 | 2.33 µM | 5.49 µM | 2.34 µM | 5.5 µM | 1.63 µM | 4.76 µM | 1.62 µM | 4.79 µM | 94% | 104% | 97% | 1% | 13% | 3% | 96% | 94% | -33% | -50% | -90% | -45% | CC50 (SK-MEL-2 [1]; [20]): > 100 µM; CC50 (SK-MEL-2 [1]; [21]): > 100 µM; CC50 (MDA-MB-231; [20]): > 100 µM; CC50 (MDA-MB-231; [21]): > 100 µM; growth at 0.1 µM [11]: 104%; growth at 0.01 µM [12]: 100%; growth at 1 µM (CCRF-CEM [13]): 92%; growth at 1 µM (KM12): 86%; growth at 0.01 µM [14]: 99%; growth at 1 µM [15]: 67%; growth at 1 µM [16]: 91%; growth at 10 µM (CCRF-CEM [17]): 7%; growth at 10 µM [18]: -47%; growth at 10 µM [19]: 3%
2 | c1ccc(-c2nc(Nc3ccc(-c4nc5ccccc5[nH]4)cc3)nc(N3CCOCC3)n2)cc1 | 1.97 µM | 3.59 µM | 1.95 µM | 3.63 µM | 1.29 µM | 3.48 µM | 1.29 µM | 3.47 µM | 99% | 99% | 93% | -57% | -36% | -66% | 92% | 101% | -90% | -83% | -91% | -100% | CC50 (SK-MEL-2 [1]; [20]): 6.55 µM; CC50 (SK-MEL-2 [1]; [21]): 6.61 µM; CC50 (MDA-MB-231; [20]): 9.4 µM; CC50 (MDA-MB-231; [21]): 9.33 µM; growth at 0.1 µM [11]: 104%; growth at 0.01 µM [12]: 100%; growth at 1 µM (CCRF-CEM [13]): 32%; growth at 1 µM (KM12): 85%; growth at 0.01 µM [14]: 100%; growth at 1 µM [15]: 88%; growth at 1 µM [16]: 29%; growth at 10 µM (CCRF-CEM [17]): -33%; growth at 10 µM [18]: -77%; growth at 10 µM [19]: -97%
3 | Clc1ccc(-c2nc(Nc3ccc(-c4nc5ccccc5[nH]4)cc3)nc(N3CCOCC3)n2)cc1 | 1.8 µM | 3.37 µM | 1.82 µM | 3.39 µM | 0.193 µM | 0.422 µM | 0.195 µM | 0.417 µM | 96% | 99% | 93% | -66% | -36% | -15% | 96% | 91% | -26% | -40% | -51% | -71% | growth at 0.1 µM [11]: 103%; growth at 0.01 µM [12]: 100%; growth at 1 µM (CCRF-CEM [13]): -19%; growth at 1 µM (KM12): 14%; growth at 0.01 µM [14]: 94%; growth at 1 µM [15]: 95%; growth at 1 µM [16]: -64%; growth at 10 µM (CCRF-CEM [17]): -63%; growth at 10 µM [18]: -79%; growth at 10 µM [19]: -86%
4 | c1ccc2[nH]c(-c3ccc(Nc4nc(N5CCCCC5)nc(N5CCOCC5)n4)cc3)nc2c1 | 2.34 µM | 5.36 µM | 2.34 µM | 5.37 µM | 2.5 µM | 7.52 µM | 2.51 µM | 7.59 µM | 94% | 96% | 96% | -10% | 5% | 1% | 98% | 94% | -33% | -68% | -95% | -49% | CC50 (SK-MEL-2 [1]; [20]): 25.8 µM; CC50 (SK-MEL-2 [1]; [21]): 25.7 µM; CC50 (MDA-MB-231; [20]): > 100 µM; CC50 (MDA-MB-231; [21]): > 100 µM; growth at 0.1 µM [11]: 96%; growth at 0.01 µM [12]: 97%; growth at 1 µM (CCRF-CEM [13]): 100%; growth at 1 µM (KM12): 93%; growth at 0.01 µM [14]: 98%; growth at 1 µM [15]: 69%; growth at 1 µM [16]: 89%; growth at 10 µM (CCRF-CEM [17]): 3%; growth at 10 µM [18]: -29%; growth at 10 µM [19]: 22%
